Data reported in paper PMC2864799 (Assay and drug development technologies, 2010).
Each block holds one compound with its values, some of them ahead of it.

Assays:
Format in all cases: biochemical
[1] = biological target: T1, hGST M1-1 (Homo sapiens, UniProt P09488); assay: 1,536-well luminescence GST inhibition assay, hGST M1-1; conditions: for IC50: 5 nM hGST M1-1, 10 μM PBI 3773, 40 min
T1 sequence (P09488 2-218 limits assumed): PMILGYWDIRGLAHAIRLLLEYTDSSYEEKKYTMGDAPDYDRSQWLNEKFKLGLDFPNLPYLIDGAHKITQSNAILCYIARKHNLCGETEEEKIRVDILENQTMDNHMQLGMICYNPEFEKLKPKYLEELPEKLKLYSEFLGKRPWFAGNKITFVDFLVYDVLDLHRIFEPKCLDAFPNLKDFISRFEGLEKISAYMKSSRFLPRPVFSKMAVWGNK
Summary of the method: (§1)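 GST at 5 nM (hGST P1-1 125 nM) with GSH in 50 mM HEPES pH 7.5, 0.01% Tween-20. Pin-added test compound (1:2 16-point or 1:3 8-point series), 10 or 15 min RT. Substrate: PBI 1155 20 μM (S. japonicum), PBI 3773 10 μM (A1-1, M1-1, A4-4), PBI 1158 100 μM (P1-1). Reaction 40 min (P1-1 60 min) RT, then luciferase detection reagent and luminescence read. Percent inhibition from median catalyzed and no-enzyme controls; duplicate wells; curve-fitted IC50.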

[2] = tested on: GSTs (hGST A1-1, mGST A4-4, hGST M1-1, hGST P1-1, S. japonicum GST); assay: 1,536-well luminescence GST inhibition assay, all GSTs tested
Summary of the method: as §1

[3] = biological target: hGST P1-1 (Homo sapiens, UniProt P09211); assay: 1,536-well luminescence GST inhibition assay, hGST P1-1
hGST P1-1, sequence (P09211 2-210 limits assumed): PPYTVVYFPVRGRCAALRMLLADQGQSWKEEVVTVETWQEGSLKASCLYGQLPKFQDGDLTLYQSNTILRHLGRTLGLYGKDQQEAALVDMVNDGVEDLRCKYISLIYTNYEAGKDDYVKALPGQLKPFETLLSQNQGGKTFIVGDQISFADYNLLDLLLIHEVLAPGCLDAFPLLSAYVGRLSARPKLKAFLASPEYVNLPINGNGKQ
Summary of the method: as §1

[4] = biological target: S. japonicum GST (Schistosoma japonicum, UniProt P08515); assay: 1,536-well luminescence GST inhibition assay, S. japonicum GST
S. japonicum GST, sequence (P08515 whole entry): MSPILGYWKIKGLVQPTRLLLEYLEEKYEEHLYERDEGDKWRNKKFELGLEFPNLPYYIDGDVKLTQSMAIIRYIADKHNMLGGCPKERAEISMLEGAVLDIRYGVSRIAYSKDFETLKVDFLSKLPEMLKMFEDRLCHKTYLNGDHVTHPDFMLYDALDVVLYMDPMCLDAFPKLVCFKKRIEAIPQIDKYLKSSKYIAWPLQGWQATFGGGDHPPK
Summary of the method: as §1

IC50 [1]: 0.191 µM | fold difference in IC50 (NBD-GS vs Bis-(NB-GS)) ([1]; hGST M1-1): ~ 130 fold
Structure (SMILES): NC(CCC(=O)NC(CSc1ccc(C(=O)OCCOCCOCCOCCOC(=O)c2ccc(SCC(NC(=O)CCC(N)C(=O)O)C(=O)NCC(=O)O)c([N+](=O)[O-])c2)cc1[N+](=O)[O-])C(=O)NCC(=O)O)C(=O)O (stereo not shown) [Bis-(NB-GS)]

Structure (SMILES): O=[N+]([O-])c1ccc(Cl)c([N+](=O)[O-])c1 [CDNB, 1-chloro-2,4-dinitrobenzene]
inhibition (in words) ([2]; top concentrations tested near 100 μM): partial inhibition only at the top concentrations tested

Structure (SMILES): O=[N+]([O-])c1ccc(SCCCCCCCCO)c2nonc12 [NBD-8-OH]
inhibitory activity (in words) ([2]; against the GSTs tested): single-digit micromolar or better

IC50 [1]: 24.4 µM
Structure (SMILES): NC(CCC(=O)NC(CSc1ccc([N+](=O)[O-])c2nonc12)C(=O)NCC(=O)O)C(=O)O (stereo not shown) [NBD-GS]

Structure (SMILES): Nc1c(S(=O)(=O)O)cc(Nc2ccc(Nc3nc(Cl)nc(Nc4cccc(S(=O)(=O)O)c4)n3)c(S(=O)(=O)O)c2)c2c1C(=O)c1ccccc1C2=O [Reactive Blue 2]
onset of luminescence decrease relative to IC50 ([1]; hGST M1-1): 8 fold | onset of luminescence quenching relative to IC50 ([3]; hGST P1-1): approximately 60 fold | IC50 [4]: 0.063 µM | onset of luminescence quenching relative to IC50 ([4]; S. japonicum GST): several hundred times greater

Structure (SMILES): O=C1OC(c2ccc(O)c(S(=O)(=O)O)c2)(c2ccc(O)c(S(=O)(=O)O)c2)c2c(Br)c(Br)c(Br)c(Br)c21 [bromosulfalein]
inhibition (in words) ([3]; 125 nM hGST P1-1, 100 μM PBI 1158, 60 min): lack of inhibition
